Source: ChEMBL document CHEMBL3351507, “11H-Pyrido[3',2':4,5]pyrrolo[3,2-c]cinnoline and pyrido[3',2':4,5]pyrrolo[1,2-c][1,2,3]benzotriazine: two new ring systems with antitumor activity” (2014)
Active and inactive are the calls of the source. The calls are words filed in the database; no cut-off is given here.

Key:
CCRF-CEM = assay: Cytotoxicity against human CCRF-CEM cells assessed as growth inhibition after 72 hrs by MTT assay; assay type: functional
[1] = Cytotoxicity against human UACC62 cells assessed as growth inhibition after 72 hrs by MTT assay; assay type: functional; settings: UACC-62, 72 h
How it was run: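 NCI 60-cell-line panel screen. Compounds were tested at 5 concentrations in 10-fold dilution (10^-4 to 10^-8 M) across the full panel. GI50 was taken as the molar concentration giving 50% inhibition of net cell growth.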

LoVo [2] = assay: Anticlonogenic activity against human LoVo cells assessed as inhibition of colony formation of cells at 2.5 to 5 uM incubated for 24 hrs followed by compound washout measured after 1 to 2 weeks by crystal violet staining-based assay; assay type: functional, cell-based
Jurkat = assay: Cell cycle arrest in human Jurkat cells assessed as accumulation at S phase at 0.25 uM after 24 hrs by propidium iodide staining-based flow cytometry (reference value: 15.5%); assay type: functional
LoVo [3] = assay: Anticlonogenic activity against human LoVo cells assessed as inhibition of colony formation of cells at 0.625 to 10 uM incubated for 24 hrs followed by compound washout measured after 1 to 2 weeks by crystal violet staining-based assay; assay type: functional, cell-based

In the case of COc1cc2nnn3c4ncccc4c(N=O)c3c2cc1OC, the GI50 (CCRF-CEM) was under 10 nM, the GI50 [1] was 2920 nM and the inhibition (LoVo [2]) was “Active”. The Activity (Jurkat) was 15.4%.
With COc1ccc2c(c1)nnn1c3ncccc3c(N=O)c21 the GI50 [1] was 850 nM, the inhibition (LoVo [3]) was “Active” and the Activity (Jurkat) was 25.1%.
For O=Nc1c2cccnc2n2nnc3ccc(Cl)cc3c12, the GI50 (CCRF-CEM) was 23 nM and the GI50 [1] was 2360 nM.
In the case of COc1cc2nnc3c4cccnc4[nH]c3c2cc1OC, the GI50 [1] was 2490 nM.
For COc1ccc2c(c1)nnc1c3cccnc3[nH]c21, the GI50 [1] was 910 nM, the inhibition (LoVo [2]) was “Active” and the Activity (Jurkat) was 24.1%.
